{"source": "ChEMBL document CHEMBL1155617", "about": "“Cytotoxic constituents of Polyalthia longifolia var. pendula” (J Nat Prod, 2000)", "assay_type_in_all_cases": "functional, cell-based", "key": {"HepG2 [1]": {"test_system": "HepG2", "experiment": "Cytotoxicity against human HepG2 cells by MTS colorimetric assay", "how_it_was_run": "(§1)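 Cells grown in DMEM with 10% fetal calf serum and seeded 24 h before treatment. Viability read by MTS colorimetric assay after 72 h compound exposure. IC50 taken as mean concentration giving 50% growth inhibition from replicate values.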"}, "DLD-1 [2]": {"test_system": "DLD-1", "experiment": "Cytotoxicity against human DLD1 cells by MTS colorimetric assay", "how_it_was_run": "as §1"}, "[3]": {"experiment": "(§2) Cytotoxicity against human HA59T cells by MTS colorimetric assay", "how_it_was_run": "as §1"}, "AGS [4]": {"test_system": "AGS", "experiment": "Cytotoxicity against human AGS cells by MTS colorimetric assay", "how_it_was_run": "as §1"}, "HA59T [5]": {"test_system": "HA59T", "experiment": "Cytotoxicity against human HA59T cells upto 30 by MTS colorimetric assay", "how_it_was_run": "(§3)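 Cells grown in DMEM with 10% fetal calf serum, seeded and cultured 24 h, then exposed to test compounds for 72 h. Viability read by MTS colorimetric assay.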"}, "DLD-1 [6]": {"test_system": "DLD-1", "experiment": "Cytotoxicity against human DLD1 cells upto 30 by MTS colorimetric assay", "how_it_was_run": "as §3"}, "AGS [7]": {"test_system": "AGS", "experiment": "Cytotoxicity against human AGS cells upto 30 uM by MTS colorimetric assay", "how_it_was_run": "as §3"}, "HepG2 [8]": {"test_system": "HepG2", "experiment": "Cytotoxicity against human HepG2 cells upto 30 by MTS colorimetric assay", "how_it_was_run": "as §3"}, "HA59T [9]": {"test_system": "HA59T", "experiment": "as §2", "how_it_was_run": "as §1"}}, "note": "Active and inactive are the calls of the source. No cut-off for these calls is given here.", "data": [{"smiles": "c1ccc2c(c1)C[C@H]1NCCc3cc4c(c-2c31)OCO4", "note": "[ANONAINE]", "values": [{"measurement": "IC50", "setting": "HepG2 [1]", "result": 20.8, "unit": "µM"}, {"measurement": "IC50", "setting": "DLD-1 [2]", "result": 28.9, "unit": "µM"}, {"measurement": "IC50", "setting": "[3]", "result": 16.4, "unit": "µM"}, {"measurement": "IC50", "setting": "AGS [4]", "result": 8.6, "unit": "µM"}]}, {"smiles": "COc1cc2c(cc1O)[C@@H]1Cc3ccc(O)c(OC)c3CN1CC2", "values": [{"measurement": "Activity", "setting": "HA59T [5]", "result": "inactive"}, {"measurement": "Activity", "setting": "DLD-1 [6]", "result": "inactive"}, {"measurement": "Activity", "setting": "AGS [7]", "result": "inactive"}, {"measurement": "Activity", "setting": "HepG2 [8]", "result": "inactive"}]}, {"smiles": "CC1=CCC[C@@H]2[C@@](C)(CCC3=CC(=O)O[C@@H]3O)[C@H](C)CC[C@@]12C", "values": [{"measurement": "IC50", "setting": "HepG2 [1]", "result": "> 30", "unit": "µM"}, {"measurement": "IC50", "setting": "DLD-1 [2]", "result": "> 30", "unit": "µM"}, {"measurement": "IC50", "setting": "[3]", "result": 23.6, "unit": "µM"}, {"measurement": "IC50", "setting": "AGS [4]", "result": 26.9, "unit": "µM"}]}, {"smiles": "C[C@@H]1CC[C@@]2(O)[C@H](CC[C@H](O)C2(C)C)[C@@]1(C)CCC1=CC(=O)O[C@@H]1O", "values": [{"measurement": "Activity", "setting": "HepG2 [1]", "result": "inactive"}, {"measurement": "Activity", "setting": "DLD-1 [2]", "result": "inactive"}, {"measurement": "Activity", "setting": "HA59T [9]", "result": "inactive"}, {"measurement": "Activity", "setting": "AGS [4]", "result": "inactive"}]}, {"smiles": "COc1ccc2c(c1O)-c1nccc(C)c1C2=O", "values": [{"measurement": "IC50", "setting": "HepG2 [1]", "result": "> 30", "unit": "µM"}, {"measurement": "IC50", "setting": "DLD-1 [2]", "result": "> 30", "unit": "µM"}, {"measurement": "IC50", "setting": "[3]", "result": 21.7, "unit": "µM"}, {"measurement": "IC50", "setting": "AGS [4]", "result": "> 30", "unit": "µM"}]}, {"smiles": "COc1cc2c(cc1O)C[C@@H]1NCCc3cc(O)c(OC)c-2c31", "values": [{"measurement": "Activity", "setting": "HA59T [5]", "result": "inactive"}, {"measurement": "Activity", "setting": "DLD-1 [6]", "result": "inactive"}, {"measurement": "Activity", "setting": "AGS [7]", "result": "inactive"}, {"measurement": "Activity", "setting": "HepG2 [8]", "result": "inactive"}]}]}
